According to ChEMBL document CHEMBL1177718, “Phosphoramidate ProTides of 2'-C-methylguanosine as highly potent inhibitors of hepatitis C virus. Study of their in vitro and in vivo properties” (J Med Chem, 2010):

Columns and labels:
[1] = Metabolic stability in cynomolgus monkey intestine S9 fraction assessed as compound remaining at 10 uM after 60 mins by HPLC analysis in absence of NADP; format: ADME, tissue-based, Macaca fascicularis; details: read-out: Stability
Procedure, shortened: (§1)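 Liver or intestinal S9 at final 1 mg/mL in 50 mM potassium phosphate, with or without NADPH-regenerating system (1.3 mM NADP, 3.3 mM glucose-6-phosphate, 0.4 U/mL G6PDH, 3.3 mM MgCl₂); 10 min preincubation at 37 °C; compound at final 10 μM; samples at start and 60 min quenched in cold acetonitrile, centrifuged, HPLC; % parent remaining.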

[2] = Metabolic stability in rat intestine S9 fraction assessed as compound remaining at 10 uM after 60 mins by HPLC analysis in presence of NADP; format: ADME, tissue-based; details: read-out: Stability
Procedure, shortened: (§2)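 Rat liver or intestinal S9 at 1 mg/mL final in 50 mM potassium phosphate, with or without NADPH-regenerating system (final 1.3 mM NADP, 3.3 mM glucose-6-phosphate, 0.4 U/mL G6P dehydrogenase, 3.3 mM MgCl2). Preincubated 10 min at 37 °C with shaking, started with compound at 10 μM final. Samples taken at 0 and 60 min, quenched in cold acetonitrile, centrifuged, and parent disappearance measured by HPLC.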

[3] = Metabolic stability in cynomolgus monkey liver S9 fraction assessed as compound remaining at 10 uM after 60 mins by HPLC analysis in absence of NADP; format: ADME, subcellular, Macaca fascicularis; details: read-out: Stability; procedure, shortened: as §1
[4] = Metabolic stability in dog liver S9 fraction assessed as compound remaining at 10 uM after 60 mins by HPLC analysis in presence of NADP; format: ADME, subcellular, Canis lupus familiaris; details: read-out: Stability; procedure, shortened: as §1
Hepatitis C virus = assay: Antiviral activity against HCV1b infected in human HuH7 cells assessed as inhibition of viral replication after 48 hrs by luciferase reporter gene assay; format: functional, organism-based, Hepacivirus hominis; details: genotype 1b, Huh-7, 48 h
Procedure, shortened: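 Huh7 cells carrying genotype 1b bicistronic subgenomic replicon, seeded 2 × 10⁴/well without G-418; compounds added 18-24 h later, 48 h exposure; 3× or 4× serial dilutions over 0.0001-10 μM in triplicate/quadruplicate; Renilla luciferase read-out versus untreated cells; EC₅₀ by four-parameter sigmoidal nonlinear regression; at least three independent assays.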

[5] = Metabolic stability in human intestine S9 fraction assessed as compound remaining at 10 uM after 60 mins by HPLC analysis in absence of NADP; format: ADME, tissue-based; details: read-out: Stability; procedure, shortened: as §1
[6] = Metabolic stability in human liver S9 fraction assessed as compound remaining at 10 uM after 60 mins by HPLC analysis in presence of NADP; format: ADME, subcellular; details: read-out: Stability; procedure, shortened: as §1
[7] = Metabolic stability in cynomolgus monkey intestine S9 fraction assessed as compound remaining at 10 uM after 60 mins by HPLC analysis in presence of NADP; format: ADME, tissue-based, Macaca fascicularis; details: read-out: Stability; procedure, shortened: as §1
[8] = Cmax in ICR mouse plasma at 50 mg/kg, po by LC-MS/MS analysis; format: ADME, organism-based; set-up: dose 50 mg/kg, route oral
[9] = Cytotoxicity against human HuH7 cells after 72 hrs by celltiter-glo assay; format: cell-based, Huh-7
Procedure, shortened: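 Replicon 1b Huh7 cells seeded 2 × 10⁴/well; after 24 h, 11 serial 2× dilutions from 100 μM (three repeats each) with no-compound control; 72 h at 37 °C, CO₂, log-phase growth; viability by CellTiter-Glo luminescence; CC₅₀ = concentration giving 50% signal.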

[10] = Metabolic stability in rat liver S9 fraction assessed as compound remaining at 10 uM after 60 mins by HPLC analysis in absence of NADP; format: ADME, subcellular; details: read-out: Stability; procedure, shortened: as §2
[11] = Metabolic stability in dog intestine S9 fraction assessed as compound remaining at 10 uM after 60 mins by HPLC analysis in absence of NADP; format: ADME, tissue-based, Canis lupus familiaris; details: read-out: Stability; procedure, shortened: as §1
[12] = Metabolic stability in human intestine S9 fraction assessed as compound remaining at 10 uM after 60 mins by HPLC analysis in presence of NADP; format: ADME, tissue-based; details: read-out: Stability; procedure, shortened: as §1
[13] = Metabolic stability in dog intestine S9 fraction assessed as compound remaining at 10 uM after 60 mins by HPLC analysis in presence of NADP; format: ADME, tissue-based, Canis lupus familiaris; details: read-out: Stability; procedure, shortened: as §1
Liver [14] = assay: Dose normalized AUC in ICR mouse liver at 50 mg/kg, po by LC-MS/MS analysis; format: ADME, organism-based; set-up: dose 50 mg/kg, route oral; details: in vivo
[15] = Metabolic stability in rat liver S9 fraction assessed as compound remaining at 10 uM after 60 mins by HPLC analysis in presence of NADP; format: ADME, subcellular; details: read-out: Stability; procedure, shortened: as §2
[16] = Metabolic stability in human liver S9 fraction assessed as compound remaining at 10 uM after 60 mins by HPLC analysis in absence of NADP; format: ADME, subcellular; details: read-out: Stability; procedure, shortened: as §1
[17] = Metabolic stability in cynomolgus monkey liver S9 fraction assessed as compound remaining at 10 uM after 60 mins by HPLC analysis in presence of NADP; format: ADME, subcellular, Macaca fascicularis; details: read-out: Stability; procedure, shortened: as §1
[18] = Metabolic stability in dog liver S9 fraction assessed as compound remaining at 10 uM after 60 mins by HPLC analysis in absence of NADP; format: ADME, subcellular, Canis lupus familiaris; details: read-out: Stability; procedure, shortened: as §1
Plasma = assay: Dose normalized AUC in ICR mouse plasma at 50 mg/kg, po by LC-MS/MS analysis; format: ADME, organism-based; set-up: dose 50 mg/kg, route oral; details: in vivo
[19] = Metabolic stability in rat intestine S9 fraction assessed as compound remaining at 10 uM after 60 mins by HPLC analysis in absence of NADP; format: ADME, tissue-based; details: read-out: Stability; procedure, shortened: as §2
[20] = Metabolic stability in mouse plasma assessed as compound remaining at 1 ug/ml after 30 mins; format: ADME, cell-free; details: read-out: Stability
Liver [21] = assay: AUC (0 to 6 hrs) in ICR mouse liver at 50 mg/kg, po by LC-MS/MS analysis; format: ADME, organism-based; set-up: time < 6 hr, dose 50 mg/kg, route oral; details: in vivo
[22] = Metabolic stability in human liver S9 fraction assessed as compound remaining at 10 uM after 30 mins by HPLC analysis in presence of NADP; format: ADME, subcellular; details: read-out: Stability
[23] = Metabolic stability in human intestine S9 fraction assessed as compound remaining at 10 uM after 30 mins by HPLC analysis in presence of NADP; format: ADME, tissue-based; details: read-out: Stability
[24] = Metabolic stability in human intestine S9 fraction assessed as compound remaining at 10 uM after 30 mins by HPLC analysis in absence of NADP; format: ADME, tissue-based; details: read-out: Stability
[25] = Metabolic stability in human liver S9 fraction assessed as compound remaining at 10 uM after 30 mins by HPLC analysis in absence of NADP; format: ADME, subcellular; details: read-out: Stability
[26] = Metabolic stability in mouse plasma assessed as compound remaining at 1 ug/ml after 4 hrs; format: ADME, cell-free; details: read-out: Stability

| remaining at 1 h, 10 µM [4] [%] | EC50 (Hepatitis C virus) [µM] | remaining at 1 h, 10 µM [11] [%] | remaining at 1 h, 10 µM [13] [%] | remaining at 1 h, 10 µM [18] [%] | remaining at 0.5 h, 1 ug/ml [20] [%] | Compound | remaining at 1 h, 10 µM [1] [%] | remaining at 1 h, 10 µM [2] [%] | remaining at 1 h, 10 µM [3] [%] | remaining at 1 h, 10 µM [5] [%] | remaining at 1 h, 10 µM [6] [%] | remaining at 1 h, 10 µM [7] [%] | CC50 at 72 h [9] [µM] | remaining at 1 h, 10 µM [10] [%] | remaining at 1 h, 10 µM [12] [%] | remaining at 1 h, 10 µM [15] [%] | remaining at 1 h, 10 µM [16] [%] | remaining at 1 h, 10 µM [17] [%] | remaining at 1 h, 10 µM [19] [%] | also measured |
| --- | --- | --- | --- | --- | --- | --- | --- | --- | --- | --- | --- | --- | --- | --- | --- | --- | --- | --- | --- | --- |
| 14 | 0.12 | 33 | 12 | 48 | 2 | CC(C)C[C@H](NP(=O)(OC[C@H]1O[C@@H](n2cnc3c(=O)[nH]c(N)nc32)[C@](C)(O)[C@@H]1O)Oc1cccc2ccccc12)C(=O)OCc1ccccc1 (some centres undefined) |  |  |  |  |  |  | > 50 |  |  |  |  |  |  | remaining at 0.5 h, 10 µM [22]: 0%; remaining at 0.5 h, 10 µM [23]: 8%; remaining at 0.5 h, 10 µM [24]: 28%; remaining at 0.5 h, 10 µM [25]: 44% |
| 64 | 0.9 | 96 | 87 | 84 | 100 | CC[C@H](C)[C@H](NP(=O)(OC[C@H]1O[C@@H](n2cnc3c(=O)[nH]c(N)nc32)[C@](C)(O)[C@@H]1O)Oc1cccc2ccccc12)C(=O)OCc1ccccc1 (some centres undefined) | 95 | 71 | 89 | 74 | 29 | 29 | > 50 | 78 | 52 | 37 | 83 | 0 | 70 | remaining at 4 h, 1 ug/ml [26]: 95% |

| Compound | remaining at 1 h, 10 µM [4] [%] | EC50 (Hepatitis C virus) [µM] | remaining at 1 h, 10 µM [11] [%] | remaining at 1 h, 10 µM [13] [%] | remaining at 1 h, 10 µM [18] [%] | remaining at 0.5 h, 1 ug/ml [20] [%] | remaining at 1 h, 10 µM [1] [%] | remaining at 1 h, 10 µM [2] [%] | remaining at 1 h, 10 µM [3] [%] | remaining at 1 h, 10 µM [5] [%] | remaining at 1 h, 10 µM [6] [%] | remaining at 1 h, 10 µM [7] [%] | CC50 at 72 h [9] [µM] | remaining at 1 h, 10 µM [10] [%] | remaining at 1 h, 10 µM [12] [%] | remaining at 1 h, 10 µM [15] [%] | remaining at 1 h, 10 µM [16] [%] | remaining at 1 h, 10 µM [17] [%] | remaining at 1 h, 10 µM [19] [%] | also measured |
| --- | --- | --- | --- | --- | --- | --- | --- | --- | --- | --- | --- | --- | --- | --- | --- | --- | --- | --- | --- | --- |
| C[C@H](NP(=O)(OC[C@H]1O[C@@H](n2cnc3c(=O)[nH]c(N)nc32)[C@](C)(O)[C@@H]1O)Oc1cccc2ccccc12)C(=O)OCC(C)(C)C (some centres undefined) | 49 | 0.057 | 56 | 42 | 87 | 0.3 | 68 | 57 | 88 | 49 | 7 | 20 | > 100 | 31 | 28 | 5 | 59 | 16 | 86 | Cmax [8]: 262 ng/mL; AUC (Liver [14]): 32 ng·h/g; AUC (Plasma): 38 ng·h/mL; AUC (Liver [21]): 1584 ng·h/g |
